Reference: ChEMBL document CHEMBL1147081, “Structure of the deacetylase LpxC bound to the antibiotic CHIR-090: Time-dependent inhibition and specificity in ligand binding” (Proc Natl Acad Sci U S A, 2007)
Positions count from the first letter of the chain named. Names and notes keep the numbering of the source.

Legend:
[1] = substrate: C[C@@H](O)[C@H](NC(=O)c1ccc(C#Cc2ccc(CN3CCOCC3)cc2)cc1)C(=O)NO; experiment: Activity of Escherichia coli LpxC
Summary of the method: (§1)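 Wild-type and site-directed mutant LpxC (E. coli, R. leguminosarum) expressed and purified, then assayed by a previously described method. Substrate was UDP-3-O-(R-3-hydroxymyristoyl)-N-acetylglucosamine, varied for Michaelis–Menten analysis. KM and kcat came from data sets pooling multiple independent experiments.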

[2] = substrate: C[C@@H](O)[C@H](NC(=O)c1ccc(C#Cc2ccc(CN3CCOCC3)cc2)cc1)C(=O)NO; experiment: Ratio of Kcat to Km for Escherichia coli LpxC; summary of the method: as §1
[3] = substrate: C[C@@H](O)[C@H](NC(=O)c1ccc(C#Cc2ccc(CN3CCOCC3)cc2)cc1)C(=O)NO; experiment: Activity of Escherichia coli LpxC Q202W/G210S mutant; summary of the method: as §1
[4] = substrate: C[C@@H](O)[C@H](NC(=O)c1ccc(C#Cc2ccc(CN3CCOCC3)cc2)cc1)C(=O)NO; experiment: Ratio of Kcat to Km of Escherichia coli LpxC Q202W/G210S mutant; summary of the method: as §1
[5] = substrate: C[C@@H](O)[C@H](NC(=O)c1ccc(C#Cc2ccc(CN3CCOCC3)cc2)cc1)C(=O)NO; experiment: Activity of Rhizobium leguminosarum LpxC S214G mutant; summary of the method: as §1
[6] = substrate: C[C@@H](O)[C@H](NC(=O)c1ccc(C#Cc2ccc(CN3CCOCC3)cc2)cc1)C(=O)NO; experiment: Ratio of Kcat to Km of Rhizobium leguminosarum LpxC S214G mutant; summary of the method: as §1
[7] = substrate: C[C@@H](O)[C@H](NC(=O)c1ccc(C#Cc2ccc(CN3CCOCC3)cc2)cc1)C(=O)NO; experiment: Activity of Rhizobium leguminosarum LpxC W206Q/S214G mutant; summary of the method: as §1
[8] = substrate: C[C@@H](O)[C@H](NC(=O)c1ccc(C#Cc2ccc(CN3CCOCC3)cc2)cc1)C(=O)NO; experiment: Ratio of Kcat to Km of Rhizobium leguminosarum LpxC W206Q/S214G mutant; summary of the method: as §1

B1: UDP-3-O-acyl-N-acetylglucosamine deacetylase (Escherichia coli K-12), P0A725 (protein)
chain: MIKQRTLKRIVQATGVGLHTGKKVTLTLRPAPANTGVIYRRTDLNPPVDFPADAKSVRDTMLCTCLVNEHDVRISTVEHLNAALAGLGIDNIVIEVNAPEIPIMDGSAAPFVYLLLDAGIDELNCAKKFVRIKETVRVEDGDKWAEFKPYNGFSLDFTIDFNHPAIDSSNQRYAMNFSADAFMRQISRARTFGFMRDIEYLQSRGLCLGGSFDCAIVVDDYRVLNEDGLRFEDEFVRHKMLDAIGDLFMCGHNIIGAFTAYKSGHALNNKLLQAVLAKQEAWEYVTFQDDAELPLAFKAPSAVLA
For B1, the Km [1] was 4 µM, the kcat [1] was 4.2 s⁻¹ and the kcat/Km [2] was 1.1 10^6/M/s.

B2: UDP-3-O-acyl-N-acetylglucosamine deacetylase (Escherichia coli K-12), P0A725 Q202W,G210S (protein)
chain: B1 chain with Q202W, G210S
In the case of B2, the Km [3] is reported as 11 µM, the kcat [3] is reported as 1.6 s⁻¹ and the kcat/Km [4] is reported as 1.5 10^6/M/s.

B3: UDP-3-O-acyl-N-acetylglucosamine deacetylase (Rhizobium leguminosarum bv. trifolii (strain WSM1325)), C6ARS9 S214G (protein)
chain: MAIGLLGFQTTVSRPVTLSGTGVHSGAEVSITLNPAESDTGVVFQRLHDNGDITELKAVSSQVGNTDLCTVLGFSPAHSVATIEHVMAAVYALGLDNVVIEVQGSEMPIMDGSSLPFVEAIEQVGLVSLGVKRRYIRITKPVRIEHGGSWSEFRPYDGTRFEVEIDFECPLIGRQKWAGDMTPAVFKAELSRARTFGFMRDVERLWASGHALGGSLENSVVISDDNTVINVEGLRYAKDEFVRHKTLDAVGDLSLAGVQFIGCYRSYRGGHKMNANALKALLADSSAYEVVETSTPRQRVAARELIAVSASEFAPWSA
With B3 the Km [5] was 3.9 µM, the kcat [5] was 0.12 s⁻¹ and the kcat/Km [6] was 3.1 10^4/M/s.

B4: UDP-3-O-acyl-N-acetylglucosamine deacetylase (Rhizobium leguminosarum bv. trifolii (strain WSM1325)), C6ARS9 W206Q,S214G (protein)
chain: B3 chain with W206Q
B4 was tested, and the Km [7] was 10 µM, the kcat [7] was 0.14 s⁻¹ and the kcat/Km [8] was 1.4 10^4/M/s.
